In ChEMBL document CHEMBL2062399, “Design, synthesis, and structure-activity relationships of a series of 2-Ar-8-methyl-5-alkylaminoquinolines as novel CRF₁ receptor antagonists” (Bioorg Med Chem Lett, 2012):

How the values were obtained:
[1] = biological target: T1, Corticotropin-releasing factor receptor 1 (Homo sapiens, UniProt P34998); experiment: Displacement of [125I]-CRF from human CRF1 receptor expressed in HEK293 cells after 2 hrs; format: cell-based
T1 sequence (P34998 whole entry): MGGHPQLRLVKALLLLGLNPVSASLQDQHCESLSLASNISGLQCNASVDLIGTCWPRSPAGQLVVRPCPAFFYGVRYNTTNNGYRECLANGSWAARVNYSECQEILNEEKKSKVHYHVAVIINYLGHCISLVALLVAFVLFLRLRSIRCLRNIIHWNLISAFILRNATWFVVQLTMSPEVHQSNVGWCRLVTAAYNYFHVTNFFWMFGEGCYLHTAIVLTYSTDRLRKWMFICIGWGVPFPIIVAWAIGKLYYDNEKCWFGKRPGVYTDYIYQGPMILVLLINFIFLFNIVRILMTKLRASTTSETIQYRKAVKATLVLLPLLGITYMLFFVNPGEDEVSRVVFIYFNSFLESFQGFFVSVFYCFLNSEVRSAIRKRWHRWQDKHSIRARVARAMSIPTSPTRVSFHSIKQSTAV
Method in brief: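 Scintillation proximity assay with HEK293 membranes expressing human CRF1 (5 µg/well), WGA-coated SPA beads and 0.1 nM [125I] human/rat CRF. Buffer pH 7.0 with 10 mM MgCl2, 2 mM EGTA, 1.5% BSA and protease inhibitors. Nonspecific binding with 0.4 µM unlabeled sauvagine. Incubated over 2 h at room temperature, then centrifuged and counted. Specific binding taken as % of total, IC50 from concentration-response curve.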

[2] = biological target: T1, Corticotropin-releasing factor receptor 1; experiment: Antagonist activity at human CRF1 receptor expressed in HEK293 cells assessed as inhibition of CRF-stimulated intracellular cAMP accumulation after 30 mins by enzyme immunoassay; format: functional, cell-based
Method in brief: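 HEK293 cells stably expressing human CRF1, seeded at 5×10^4 cells/well in DMEM with 0.1% FBS and 1 mM IBMX. After 30 min preincubation, compound added for 30 min at 37 °C, then 1 nM human/rat CRF for 30 min at 37 °C. Lysed cAMP measured by EIA, basal subtracted, expressed as % of total production. IC50 from concentration-response curve.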

[3] = tested on: Rattus norvegicus; experiment: Inhibition of CRF-induced fecal pellet output in rat at 10 mg/kg, po administered 1 hr before CRF challenge by measuring decrease in fecal weight after 4 hrs; format: functional; details: Feces
Method in brief: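 Rats dosed orally at 10 mg/kg 1 h before intravenous CRF (10 µg/kg). Fecal weight measured 4 h after CRF injection and compared with the vehicle + CRF group. 6–7 rats/group, mean ± S.E.M., unpaired t test.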

SMILES	IC50 [1] [nM]	IC50 [2] [nM]	inhibition in vivo at 10 mg/kg [3] [%]
COCc1cc(OC)c(-c2nc3c(C)ccc(N(CC4CC4)C4CCOCC4)c3cc2C)c(OC)c1	246	–	–
COCc1cc(OC)c(-c2nc3c(C)ccc(N(C)C)c3cc2C)c(OC)c1	212	> 1000	–
COCc1cc(OC)c(-c2nc3c(C)ccc(N(CC4CCOCC4)CC4CC4)c3cc2C)c(OC)c1	286	–	–
COCCNc1ccc(C)c2nc(-c3c(OC)cc(COC)cc3OC)c(C)cc12	> 1000	–	–
CCCN(CCC)c1ccc(CC)c2nc(-c3c(OC)cc(COC)cc3OC)c(C)cc12	115	375	–
CCCN(CCC)c1ccc(C)c2nc(Oc3c(OC)cc(COC)cc3OC)c(C)cc12	> 1000	–	–
CCC(CC)Nc1ccc(C)c2nc(-c3c(OC)cc(COC)cc3OC)c(C)cc12	> 1000	–	–
CCN(CC)c1ccc(C)c2nc(-c3c(OC)cc(COC)cc3OC)c(F)cc12	144	131	–
CCN(CC)c1ccc(C)c2nc(-c3c(OC)cc(COC)cc3OC)ccc12	184	381	–
CCN(CCOC)c1ccc(C)c2nc(-c3c(OC)cc(COC)cc3OC)c(C)cc12	109	23	–
CCCN(CCC)c1cccc2nc(-c3c(OC)cc(COC)cc3OC)c(C)cc12	276	97	–

These reach a lower IC50 [1]. Values come first.

IC50 [1] [nM]	IC50 [2] [nM]	SMILES	inhibition in vivo at 10 mg/kg [3] [%]
89	174	COCCN(C)c1ccc(C)c2nc(-c3c(OC)cc(COC)cc3OC)c(C)cc12	–
88	46	COCc1cc(OC)c(-c2nc3c(C)ccc(N(CC4CC4)CC4CC4)c3cc2C)c(OC)c1	53
88	70	CCCN(CCC)c1ccc(C)c2nc(-c3c(OC)cc(COC)cc3OC)c(C)cc12	64
79	24	CCN(CC)c1ccc(C)c2nc(-c3c(OC)cc(COC)cc3OC)c(C)cc12	63
81	45	CCN(CC)c1ccc(C)c2nc(-c3c(OC)cc(COC)cc3OC)c(Cl)cc12	–
